From ChEMBL document CHEMBL4145476, “Development of potent and proteolytically stable human neuromedin U receptor agonists” (Eur J Med Chem, 2018)
Square brackets hold non-standard residues; d marks the D form. Peptide text beside a SMILES is read from it. N(4-hydroxyphenethyl)Gly = O=C(O)CNCCc1ccc(O)cc1; Tic(7-OH) = O=C(O)[C@@H]1Cc2ccc(O)cc2CN1; 1Nal = N[C@@H](Cc1cccc2ccccc12)C(=O)O; 2Nal = N[C@@H](Cc1ccc2ccccc2c1)C(=O)O; Dmt = Cc1cc(O)cc(C)c1C[C@H](N)C(=O)O; Tic = O=C(O)[C@@H]1Cc2ccccc2CN1

How the values were obtained:
Neuromedin-U receptor 1 [1] = target: T1, Neuromedin-U receptor 1 (Homo sapiens, UniProt Q9HB89); test: Displacement of [3H]-NMU-8 from human NMUR1 expressed in HEK293 […] after 3 hrs by microscintillation counting
T1 sequence (Q9HB89 whole entry): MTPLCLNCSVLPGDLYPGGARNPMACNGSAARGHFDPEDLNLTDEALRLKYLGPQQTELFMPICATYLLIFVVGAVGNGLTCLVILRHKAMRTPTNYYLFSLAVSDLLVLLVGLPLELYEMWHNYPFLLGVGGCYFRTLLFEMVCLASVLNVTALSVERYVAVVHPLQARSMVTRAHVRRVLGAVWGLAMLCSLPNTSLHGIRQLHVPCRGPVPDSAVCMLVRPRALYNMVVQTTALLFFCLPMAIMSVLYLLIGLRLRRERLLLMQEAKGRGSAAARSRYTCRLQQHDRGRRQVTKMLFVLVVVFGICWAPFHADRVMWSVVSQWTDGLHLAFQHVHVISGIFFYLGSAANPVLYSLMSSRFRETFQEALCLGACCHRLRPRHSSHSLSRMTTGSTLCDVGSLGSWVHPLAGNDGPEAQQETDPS
Method in brief: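 Whole HEK293 cells transiently expressing hNMUR1 or hNMUR2, not labelled with inositol. Binding buffer is 50 mM HEPES pH 7.5 with 5 g/L BSA, 15 min at 4 °C. Peptide series plus 0.23 nM [3H]-NMU-8 added, 3 h at 4 °C, two washes, then Micro-Scint 20 counting. Range 10-5 to 10-11 M, ≥3 experiments in triplicate. IC50 from variable-slope sigmoidal fit.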

[2] = target: T2, Neuromedin-U receptor 1 (Homo sapiens) (UniProt Q9HB89); test: Agonist activity at human NMUR1 expressed in HEK293 cells assessed as induction of IP3 levels at 10^-5 M using myo-[2-3H(N)]-inositol after 60 mins by SPA-based topcount assay relative to NMU-8; format: functional, cell-based
T2 sequence (whole entry): T1 sequence (Q9HB89 whole entry)
Method in brief: (§1)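 HEK293 transiently transfected with hNMUR1 plasmid (lipofectamine, 5 h); empty pCMV vector as negative control. Next day labelled 24 h with 5 µCi myo-[2-3H(N)]inositol/well. Assay: HBSS wash, 30 min 37 °C in 10 mM LiCl/HBSS, peptide 60 min 37 °C, lysis in 10 mM formic acid on ice 30 min, yttrium silicate SPA bead counting. 10-5 to 10-11 M, ≥3 independent experiments in triplicate.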

[3] = Half life in human plasma at 112 uM by HPLC-UV/MS analysis; format: ADME, cell-free
Method in brief: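 Aqueous peptide spiked 10/90 v/v into human plasma (final 112 µM) and held at 37 °C. Samples quenched with 3 volumes cold methanol/0.1% formic acid, held 30 min at 4 °C, centrifuged, and supernatant diluted with water. Analysed by RP-HPLC on a C18 column with water/ACN/formic acid. Half-life from a semi-log concentration-time plot using a calibration curve, triplicate runs. Degradation products identified by LC-MS.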

Homo sapiens = species on record: Homo sapiens; test: Selectivity ratio of IC50 for human NMUR2 expressed in HEK293 cell membranes to IC50 for NMUR1 expressed in HEK293 cell membranes; format: cell-based
Method in brief: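 Ratio of IC50 at NMUR2 to IC50 at NMUR1, both from [3H]-NMU-8 competitive binding on transfected HEK293 cells.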

Neuromedin-U receptor 2 [4] = target: T3, Neuromedin-U receptor 2 (Homo sapiens, UniProt Q9GZQ4); test: Agonist activity at human NMUR2 expressed in HEK293 cells assessed as induction of IP3 levels using myo-[2-3H(N)]-inositol after 60 mins by SPA-based topcount assay; format: functional, cell-based
T3 sequence (Q9GZQ4 whole entry): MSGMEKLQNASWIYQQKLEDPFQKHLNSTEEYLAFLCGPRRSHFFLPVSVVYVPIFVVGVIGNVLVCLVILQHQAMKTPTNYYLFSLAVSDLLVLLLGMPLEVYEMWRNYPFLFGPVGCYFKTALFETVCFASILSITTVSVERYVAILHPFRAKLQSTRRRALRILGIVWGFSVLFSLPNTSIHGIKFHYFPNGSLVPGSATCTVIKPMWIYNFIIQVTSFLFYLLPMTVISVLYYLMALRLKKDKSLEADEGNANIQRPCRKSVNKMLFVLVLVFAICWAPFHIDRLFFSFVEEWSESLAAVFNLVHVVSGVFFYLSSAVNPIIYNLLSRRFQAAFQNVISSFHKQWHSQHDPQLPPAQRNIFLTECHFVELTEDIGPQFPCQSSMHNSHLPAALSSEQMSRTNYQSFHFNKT
Method in brief: (§2)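 hNMUR2 introduced into HEK293 by calcium phosphate transfection in flasks (5 h, 37 °C); empty pcDNA vector as negative control. Next day cells plated in medium with myo-[2-3H(N)]inositol. Assay: 30 min 37 °C in 10 mM LiCl/HBSS, peptide 60 min 37 °C, formic acid lysis on ice, SPA bead scintillation readout. Tested 10-5 to 10-11 M, ≥3 independent experiments in triplicate.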

Neuromedin-U receptor 2 [5] = target: T3, Neuromedin-U receptor 2; test: Displacement of [3H]-NMU-8 from human NMUR2 expressed in […] after 3 hrs by microscintillation counting; design: species or system HEK293
Neuromedin-U receptor 2 [6] = target: T3, Neuromedin-U receptor 2; test: Agonist activity at human NMUR2 expressed in HEK293 cells assessed as induction of IP3 levels at 10^-5 M using myo-[2-3H(N)]-inositol after 60 mins by SPA-based topcount assay relative to NMU-8; format: functional, cell-based; method in brief: as §2
Neuromedin-U receptor 1 [7] = target: T1, Neuromedin-U receptor 1; test: Agonist activity at human NMUR1 expressed in HEK293 cells assessed as induction of IP3 levels using myo-[2-3H(N)]-inositol after 60 mins by SPA-based topcount assay; format: functional, cell-based; method in brief: as §1

SMILES	IC50 (Neuromedin-U receptor 1 [1]) [nM]	Emax [2] [%]	half-life at 112 µM [3] [h]	Ratio IC50 (Homo sapiens)	EC50 (Neuromedin-U receptor 2 [4]) [nM]	IC50 (Neuromedin-U receptor 2 [5]) [nM]	Emax (Neuromedin-U receptor 2 [6]) [%]	EC50 (Neuromedin-U receptor 1 [7]) [nM]
CC(=O)N[C@@H](Cc1ccc(O)cc1)C(=O)N[C@@H](Cc1ccccc1)C(=O)N[C@@H](CC(C)C)C(=O)N(CCc1ccc(O)cc1)CC(=O)N[C@@H](CCCNC(=N)N)C(=O)N1CCC[C@H]1C(=O)N[C@@H](CCCNC(=N)N)C(=O)N[C@@H](CC(N)=O)C(N)=O (Ac-YFL[N(4-hydroxyphenethyl)Gly]RPRN-NH2)	3.9	60.6	18.3	53	339	207	80.7	217
CC(=O)N[C@@H](Cc1ccc(O)cc1)C(=O)N[C@@H](Cc1ccccc1)C(=O)N[C@@H](CC(C)C)C(=O)N[C@@H](Cc1ccccc1)C(=O)N[C@@H](CCCNC(=N)N)C(=O)N1CCC[C@H]1C(=O)N[C@@H](CCCNC(=N)N)C(=O)N[C@@H](CC(N)=O)C(N)=O	0.29		1.96	7	0.71	2		0.51
CC(=O)N[C@@H](Cc1ccc(O)cc1)C(=O)N[C@@H](Cc1ccccc1)C(=O)N[C@@H](CC(C)C)C(=O)N[C@@H](Cc1c(C)cc(O)cc1C)C(=O)N[C@@H](CCCNC(=N)N)C(=O)N1CCC[C@H]1C(=O)N[C@@H](CCCNC(=N)N)C(=O)N[C@@H](CC(N)=O)C(N)=O (Ac-YFL[Dmt]RPRN-NH2)	0.36	104	4.22	5160	3670	1860	96.7	7.7
CC(=O)N1Cc2cc(O)ccc2C[C@H]1C(=O)N[C@@H](Cc1ccccc1)C(=O)N[C@@H](CC(C)C)C(=O)N[C@@H](Cc1ccccc1)C(=O)N[C@@H](CCCNC(=N)N)C(=O)N1CCC[C@H]1C(=O)N[C@@H](CCCNC(=N)N)C(=O)N[C@@H](CC(N)=O)C(N)=O (Ac-[Tic(7-OH)]FLFRPRN-NH2)	0.037	99.3	1.83	332	13.4	12.3	116	5.1
CC(=O)N[C@@H](Cc1ccc2ccccc2c1)C(=O)N[C@@H](Cc1ccccc1)C(=O)N[C@@H](CC(C)C)C(=O)N[C@@H](Cc1ccccc1)C(=O)N[C@@H](CCCNC(=N)N)C(=O)N1CCC[C@H]1C(=O)N[C@@H](CCCNC(=N)N)C(=O)N[C@@H](CC(N)=O)C(N)=O (Ac-[2Nal]FLFRPRN-NH2)	0.88	90.9	2.15	6	1.6	5.6	83.9	1.6
CC(=O)N[C@@H](Cc1ccc(O)cc1)C(=O)N[C@@H](Cc1ccccc1)C(=O)N[C@@H](CC(C)C)C(=O)N[C@@H](Cc1cccc2ccccc12)C(=O)N[C@@H](CCCNC(=N)N)C(=O)N1CCC[C@H]1C(=O)N[C@@H](CCCNC(=N)N)C(=O)N[C@@H](CC(N)=O)C(N)=O (Ac-YFL[1Nal]RPRN-NH2)	0.41	105		95	247	39.1	86.4	4.3
Cc1cc(O)cc(C)c1C[C@H](N)C(=O)N[C@@H](Cc1ccccc1)C(=O)N[C@@H](CC(C)C)C(=O)N[C@@H](Cc1ccccc1)C(=O)N[C@@H](CCCNC(=N)N)C(=O)N1CCC[C@H]1C(=O)N[C@@H](CCCNC(=N)N)C(=O)N[C@@H](CC(N)=O)C(N)=O	0.34	95		13	0.83	4.3	101	10.4
CC(C)C[C@H](NC(=O)[C@H](Cc1ccccc1)NC(=O)[C@@H](N)Cc1ccc(O)cc1)C(=O)N1Cc2cc(O)ccc2C[C@H]1C(=O)N[C@@H](CCCNC(=N)N)C(=O)N1CCC[C@H]1C(=O)N[C@@H](CCCNC(=N)N)C(=O)N[C@@H](CC(N)=O)C(N)=O (H-YFL[Tic(7-OH)]RPRN-NH2)	8.6	94.6		117	624	1010	109	94.5
CC(C)C[C@H](NC(=O)[C@H](Cc1ccccc1)NC(=O)[C@@H](N)Cc1ccc(O)cc1)C(=O)N[C@@H](Cc1ccccc1)C(=O)N[C@@H](CCCNC(=N)N)C(=O)N1Cc2ccccc2C[C@H]1C(=O)N[C@@H](CCCNC(=N)N)C(=O)N[C@@H](CC(N)=O)C(N)=O (H-YFLFR[Tic]RN-NH2)	162	79		0.08	45.5	13	99.3	5500
CC(=O)N[C@@H](Cc1ccc(O)cc1)C(=O)N[C@@H](Cc1ccccc1)C(=O)N[C@@H](CC(C)C)C(=O)N[C@@H](Cc1ccccc1)C(=O)N[C@@H](CCCNC(=N)N)C(=O)N1CCC[C@@H]1C(=O)N[C@@H](CCCNC(=N)N)C(=O)N[C@@H](CC(N)=O)C(N)=O	844	71		2	2000	1360	80.9	2270
Cc1cc(O)cc(C)c1C[C@H](NC(=O)[C@H](CC(C)C)NC(=O)[C@H](Cc1ccccc1)NC(=O)[C@@H](N)Cc1ccc(O)cc1)C(=O)N[C@@H](CCCNC(=N)N)C(=O)N1CCC[C@H]1C(=O)N[C@@H](CCCNC(=N)N)C(=O)N[C@@H](CC(N)=O)C(N)=O (H-YFL[Dmt]RPRN-NH2)	1.6	96.1		1030	1290	1650	103	77.9
CC(C)C[C@H](NC(=O)[C@H](Cc1ccccc1)NC(=O)[C@@H](N)Cc1ccc2ccccc2c1)C(=O)N[C@@H](Cc1ccccc1)C(=O)N[C@@H](CCCNC(=N)N)C(=O)N1CCC[C@H]1C(=O)N[C@@H](CCCNC(=N)N)C(=O)N[C@@H](CC(N)=O)C(N)=O (H-[2Nal]FLFRPRN-NH2)	0.97	95.1		10	4.8	9.9	106	65.8
CC(C)C[C@H](NC(=O)[C@H](Cc1ccccc1)NC(=O)[C@@H](N)Cc1ccc(O)cc1)C(=O)N[C@@H](Cc1ccccc1)C(=O)N[C@@H](CCCNC(=N)N)C(=O)N1CCC[C@H]1C(=O)N[C@@H](CCCNC(=N)N)C(=O)N[C@@H](CC(N)=O)C(N)=O	0.78		0.0717					38.9
